In brackets after ≈: the same amount, converted by molar mass.
Assays:
Assay type in all cases: functional
[1] = system: Haemophilus influenzae; experiment: Antimicrobial activity against beta-lactamase-negative, ampicillin-sensitive Haemophilus influenzae by broth microdilution method
Procedure, shortened: (§1)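 Broth microdilution MIC in freshly prepared Haemophilus test medium per 2008 CLSI guidelines; H. influenzae ATCC 49247 and ATCC 49766 as control strains. Isolates from outpatient nasal aspirates (no prior antibiotics), cultured on blood agar with S. aureus streak and chocolate agar. PBP3 substitutions deduced from ftsI sequencing against the Rd strain; β-lactamase genes (TEM-1, ROB-1) detected by PCR.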

[2] = system: Haemophilus influenzae; experiment: Antimicrobial activity against Beta-lactamase-negative, ampicillin-resistant Haemophilus influenzae by broth microdilution method; procedure, shortened: as §1
[3] = system: Haemophilus influenzae; experiment: Antimicrobial activity against Beta-lactamase-positive, ampicillin-cluvulanate-resistant Haemophilus influenzae by broth microdilution method; procedure, shortened: as §1
[4] = system: Haemophilus influenzae; experiment: Antimicrobial activity against Beta-lactamase-positive, ampicillin-resistant Haemophilus influenzae by broth microdilution method; procedure, shortened: as §1
[5] = system: Haemophilus influenzae; experiment: Antimicrobial activity against Haemophilus influenzae isolate by broth microdilution method; procedure, shortened: as §1
[6] = system: Haemophilus influenzae; experiment: Antimicrobial activity against Beta-lactamase-negative, ampicillin-resistant Haemophilus influenzae with Asp350Asn, Met377Ile, Asn526Lys substitutions in penicillin-binding protein 3 by broth microdilution method; procedure, shortened: as §1
[7] = system: Haemophilus influenzae; experiment: Antimicrobial activity against Beta-lactamase-negative, ampicillin-resistant Haemophilus influenzae with Asp350Asn, Ser357Asp, Met377Ile, Ser385Thr, Leu389Phe, substitutions in penicillin-binding protein 3 by broth microdilution method; procedure, shortened: as §1
[8] = system: Haemophilus influenzae; experiment: Antimicrobial activity against Beta-lactamase-positive, ampicillin-cluvulanate-resistant Haemophilus influenzae with Asp350Asn, Met377Ile, Asn526Lys substitutions in penicillin-binding protein 3 by broth microdilution method; procedure, shortened: as §1
[9] = system: Haemophilus influenzae; experiment: Antimicrobial activity against Beta-lactamase-negative, ampicillin-resistant Haemophilus influenzae with Asp350Asn, Ser357Asp, Ser385Thr, Leu389Phe, Ala502Thr, Asn526Lys substitutions in penicillin-binding protein 3 by broth microdilution method; procedure, shortened: as §1
[10] = system: Haemophilus influenzae; experiment: Antimicrobial activity against Beta-lactamase-positive, ampicillin-cluvulanate-resistant Haemophilus influenzae with Asp350Asn, Met377Ile, Ser385Thr, Asn526Lys substitutions in penicillin-binding protein 3 by broth microdilution method; procedure, shortened: as §1
[11] = system: Haemophilus influenzae; experiment: Antimicrobial activity against Beta-lactamase-positive, ampicillin-cluvulanate-resistant Haemophilus influenzae with Asp350Asn, Ser357Asp, Ala437Ser, Ala502Thr, Asn526Lys substitutions in penicillin-binding protein 3 by broth microdilution method; procedure, shortened: as §1
[12] = system: Haemophilus influenzae; experiment: Antimicrobial activity against Beta-lactamase-negative, ampicillin-resistant Haemophilus influenzae with Asp350Asn, Met377Ile, Gly490Glu, Ala502Val, Asn526Lys substitutions in penicillin-binding protein 3 by broth microdilution method; procedure, shortened: as §1
[13] = system: Haemophilus influenzae; experiment: Antimicrobial activity against Beta-lactamase-negative, ampicillin-resistant Haemophilus influenzae with Ala502Val, Asn526Lys substitutions in penicillin-binding protein 3 by broth microdilution method; procedure, shortened: as §1
[14] = system: Haemophilus influenzae; experiment: Antimicrobial activity against Beta-lactamase-positive, ampicillin-cluvulanate-resistant Haemophilus influenzae with Asp350Asn, Ser357Asp, Met377Ile, Ser385Thr, Arg517His substitutions in penicillin-binding protein 3 by broth microdilution method; procedure, shortened: as §1
[15] = system: Haemophilus influenzae; experiment: Antimicrobial activity against Beta-lactamase-positive, ampicillin-cluvulanate-resistant Haemophilus influenzae with Asp350Asn, Ala437Ser substitutions in penicillin-binding protein 3 by broth microdilution method; procedure, shortened: as §1
[16] = system: Haemophilus influenzae; experiment: Antimicrobial activity against Beta-lactamase-positive, ampicillin-cluvulanate-resistant Haemophilus influenzae with Ala368Thr, Ala502Thr, Asn526Lys substitutions in penicillin-binding protein 3 by broth microdilution method; procedure, shortened: as §1
[17] = system: Haemophilus influenzae; experiment: Antimicrobial activity against Beta-lactamase-negative, ampicillin-resistant Haemophilus influenzae with Ile449Val, Asn526Lys substitutions in penicillin-binding protein 3 by broth microdilution method; details: Haemophilus influenzae; read-out: MIC; procedure, shortened: as §1
[18] = system: Haemophilus influenzae; experiment: Antimicrobial activity against Beta-lactamase-positive, ampicillin-cluvulanate-resistant Haemophilus influenzae with Ala502Val, Asn526Lys substitutions in penicillin-binding protein 3 by broth microdilution method; procedure, shortened: as §1
[19] = system: Haemophilus influenzae; experiment: Antimicrobial activity against Beta-lactamase-negative, ampicillin-resistant Haemophilus influenzae with Ile449Val, Ala502Thr, Asn526Lys substitutions in penicillin-binding protein 3 by broth microdilution method; procedure, shortened: as §1
[20] = system: Haemophilus influenzae; experiment: Antimicrobial activity against Beta-lactamase-negative, ampicillin-resistant Haemophilus influenzae with penicillin-binding protein 3 by broth microdilution method; procedure, shortened: as §1
[21] = system: Haemophilus influenzae; experiment: Antimicrobial activity against Beta-lactamase-positive, ampicillin-cluvulanate-resistant Haemophilus influenzae with Asp350Asn, Met377Ile, Ala502Val, Asn526Lys substitutions in penicillin-binding protein 3 by broth microdilution method; procedure, shortened: as §1
[22] = system: Haemophilus influenzae; experiment: Antimicrobial activity against Beta-lactamase-negative, ampicillin-resistant Haemophilus influenzae with Asp350Asn, Ser357Asp, Met377Ile, Ser385Thr, Arg517His substitutions in penicillin-binding protein 3 by broth microdilution method; procedure, shortened: as §1
[23] = system: Haemophilus influenzae; experiment: Antimicrobial activity against Beta-lactamase-negative, ampicillin-resistant Haemophilus influenzae with Asp350Asn, Ser357Asp, Met377Ile, Ser385Thr, Ala502Thr, Asn526Lys substitutions in penicillin-binding protein 3 by broth microdilution method; procedure, shortened: as §1
[24] = system: Haemophilus influenzae; experiment: Antimicrobial activity against Beta-lactamase-positive, ampicillin-cluvulanate-resistant Haemophilus influenzae with Ile449Val, Asn526Lys substitutions in penicillin-binding protein 3 by broth microdilution method; procedure, shortened: as §1
[25] = system: Haemophilus influenzae; experiment: Antimicrobial activity against Beta-lactamase-negative, ampicillin-resistant Haemophilus influenzae with Asp350Asn, Met377Ile, Ala502Val, Asn526Lys substitutions in penicillin-binding protein 3 by broth microdilution method; procedure, shortened: as §1
[26] = system: Haemophilus influenzae; experiment: Antimicrobial activity against Beta-lactamase-positive, ampicillin-cluvulanate-resistant Haemophilus influenzae with Asp350Asn, Met377Ile, Gly490Glu, Ala502Val, Asn526Lys substitutions in penicillin-binding protein 3 by broth microdilution method; procedure, shortened: as §1
[27] = system: Haemophilus influenzae; experiment: Antimicrobial activity against Beta-lactamase-negative, ampicillin-resistant Haemophilus influenzae with Asp350Asn, Met377Ile, Gly490Glu, Asn526Lys substitutions in penicillin-binding protein 3 by broth microdilution method; procedure, shortened: as §1
[28] = system: Haemophilus influenzae; experiment: Antimicrobial activity against Beta-lactamase-negative, ampicillin-resistant Haemophilus influenzae with Ser311Pro, Ala502Thr, Asn526Lys substitutions in penicillin-binding protein 3 by broth microdilution method; procedure, shortened: as §1
[29] = system: Haemophilus influenzae; experiment: Antimicrobial activity against Beta-lactamase-negative, ampicillin-resistant Haemophilus influenzae with Gly490Glu, Asn526Lys substitutions in penicillin-binding protein 3 by broth microdilution method; procedure, shortened: as §1
[30] = system: Haemophilus influenzae; experiment: Antimicrobial activity against Beta-lactamase-positive, ampicillin-cluvulanate-resistant Haemophilus influenzae with Asp350Asn, Ala502Thr, Asn526Lys substitutions in penicillin-binding protein 3 by broth microdilution method; procedure, shortened: as §1

Question: For `O=C(N[C@H](CO)[C@H](O)c1ccc([N+](=O)[O-])cc1)C(Cl)Cl` [CHLORAMPHENICOL], which MIC50 [1] is on record?
Answer: Its MIC50 is 0.5 µg/mL (≈ 1.55 µM).

Question: And the MIC90 [1]?
Answer: Its MIC90 is 0.5 µg/mL (≈ 1.55 µM).

Question: What about the MIC50 [2] of the same molecule?
Answer: Its MIC50 is 0.5 µg/mL (≈ 1.55 µM).

Question: And the MIC90 [2]?
Answer: Its MIC90 is 1 µg/mL (≈ 3.09 µM).

Question: And the MIC50 [3]?
Answer: Its MIC50 is 0.5 µg/mL (≈ 1.55 µM).

Question: What about the MIC90 [3] of the same molecule?
Answer: The MIC90 was 8 µg/mL (≈ 24.8 µM).

Question: What about the MIC50 [4] of the same molecule?
Answer: The MIC50 was 0.5 µg/mL (≈ 1.55 µM).

Question: What about the MIC90 [4] of the same molecule?
Answer: Its MIC90 is 8 µg/mL (≈ 24.8 µM).

Question: What about the MIC50 [5] of the same molecule?
Answer: Its MIC50 is 0.5 µg/mL (≈ 1.55 µM).

Question: And the MIC90 [5]?
Answer: The MIC90 was 1 µg/mL (≈ 3.09 µM).

Question: `CO/N=C(\C(=O)N[C@@H]1C(=O)N2C(C(=O)O)=C(COC(C)=O)CS[C@H]12)c1csc(N)n1` [CEFOTAXIME] was tested. Which MIC [6] did it give?
Answer: The MIC was 0.063 µg/mL (≈ 0.138 µM).

Question: What about the MIC [7] of the same molecule?
Answer: Its MIC is 1.7 µg/mL (≈ 3.73 µM).

Question: And the MIC50 [1]?
Answer: Its MIC50 is 0.063 µg/mL (≈ 0.138 µM).

Question: And the MIC90 [1]?
Answer: The MIC90 was 0.25 µg/mL (≈ 0.549 µM).

Question: What about the MIC [8] of the same molecule?
Answer: The MIC was 0.532 µg/mL (≈ 1.17 µM).

Question: And the MIC [9]?
Answer: Its MIC is 0.194 µg/mL (≈ 0.426 µM).

Question: What about the MIC [10] of the same molecule?
Answer: Its MIC is 0.532 µg/mL (≈ 1.17 µM).

Question: What about the MIC50 [2] of the same molecule?
Answer: Its MIC50 is 0.063 µg/mL (≈ 0.138 µM).

Question: And the MIC90 [2]?
Answer: Its MIC90 is 1 µg/mL (≈ 2.2 µM).

Question: What about the MIC [11] of the same molecule?
Answer: Its MIC is 0.079 µg/mL (≈ 0.173 µM).

Question: What about the MIC [12] of the same molecule?
Answer: Its MIC is 0.069 µg/mL (≈ 0.151 µM).

Question: What about the MIC [13] of the same molecule?
Answer: The MIC was 0.069 µg/mL (≈ 0.151 µM).

Question: And the MIC [14]?
Answer: Its MIC is 0.188 µg/mL (≈ 0.413 µM).

Question: And the MIC [15]?
Answer: The MIC was 0.125 µg/mL (≈ 0.274 µM).

Question: And the MIC [16]?
Answer: The MIC was 0.079 µg/mL (≈ 0.173 µM).

Question: What about the MIC [17] of the same molecule?
Answer: Its MIC is 0.708 µg/mL (≈ 1.55 µM).

Question: What about the MIC [18] of the same molecule?
Answer: The MIC was 0.188 µg/mL (≈ 0.413 µM).

Question: And the MIC50 [3]?
Answer: The MIC50 was 0.063 µg/mL (≈ 0.138 µM).

Question: And the MIC90 [3]?
Answer: Its MIC90 is 1 µg/mL (≈ 2.2 µM).

Question: And the MIC [19]?
Answer: The MIC was 0.194 µg/mL (≈ 0.426 µM).

Question: What about the MIC [20] of the same molecule?
Answer: Its MIC is 0.063 µg/mL (≈ 0.138 µM).

Question: What about the MIC [21] of the same molecule?
Answer: Its MIC is 0.188 µg/mL (≈ 0.413 µM).

Question: What about the MIC [22] of the same molecule?
Answer: Its MIC is 0.25 µg/mL (≈ 0.549 µM).

Question: And the MIC50 [4]?
Answer: Its MIC50 is 0.063 µg/mL (≈ 0.138 µM).

Question: What about the MIC90 [4] of the same molecule?
Answer: Its MIC90 is 0.125 µg/mL (≈ 0.274 µM).

Question: And the MIC [23]?
Answer: The MIC was 0.194 µg/mL (≈ 0.426 µM).

Question: And the MIC50 [5]?
Answer: The MIC50 was 0.063 µg/mL (≈ 0.138 µM).

Question: And the MIC90 [5]?
Answer: The MIC90 was 0.125 µg/mL (≈ 0.274 µM).

Question: And the MIC [24]?
Answer: The MIC was 0.094 µg/mL (≈ 0.206 µM).

Question: What about the MIC [25] of the same molecule?
Answer: The MIC was 0.069 µg/mL (≈ 0.151 µM).

Question: What about the MIC [26] of the same molecule?
Answer: Its MIC is 0.188 µg/mL (≈ 0.413 µM).

Question: What about the MIC [27] of the same molecule?
Answer: Its MIC is 0.063 µg/mL (≈ 0.138 µM).

Question: What about the MIC [28] of the same molecule?
Answer: Its MIC is 0.194 µg/mL (≈ 0.426 µM).

Question: What about the MIC [29] of the same molecule?
Answer: The MIC was 0.063 µg/mL (≈ 0.138 µM).

Question: And the MIC [30]?
Answer: Its MIC is 0.079 µg/mL (≈ 0.173 µM).
